# SENP1 FRET inh: human SENP1 catalytic domain inhibitors, primary screen, biochemical, FRET, uHTS; inhibition, % at 10 µM; 360,000 compounds, 0.21% hits; Sentrin-specific protease 1 (Homo sapiens), Q9P0U3; recombinant SENP1 catalytic domain, CyPet-SUMO1-YPet FRET cleavage;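 active means inhibition at least 30% at 10 µM, raw YFP signal under a set limit, fluorescence ratio 0.5 to 1.5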
#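 Assay system – human recombinant His6-tagged SENP1 catalytic domain enzyme · Input – SENP1 enzyme, 20 pM final · Buffer or medium – Tris pH 8 buffer plus EDTA, NaCl, BME, BSA, NP40, catalase · Schedule – 50 min reaction at room temperature · Technique – FRET read of cyan and yellow fluorescence · Control set – no-enzyme wells low, DMSO-plus-enzyme wells high control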
# SENP8 block-1: human SENP8 protease inhibitors, primary screen, biochemical, fluorescence, Nedd8 protein substrate, uHTS | recombinant SENP8 | 360,000 compounds, 0.64% hits | inhibition, % at 20 µM | AID 602440, 2012 | Sentrin-specific protease 8 (Homo sapiens), Q96LD8; in the data active means inhibition mostly above about 40%, no sharp cut-off; inactive means mostly below about 27%
# SENP6 inh: SENP6 protease inhibitors, primary screen, biochemical, luminescence, uHTS. Sentrin-specific protease 6 (Homo sapiens), Q9GZR1. Recombinant SENP6 catalytic domain, aminoluciferin luminescence. inhibition, % at 10 µM. 330,000 compounds, 1.8% hits;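 active means inhibition above about 50% at the single tested dose, limit read from the data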
# SENP7 inh: SENP7 protease inhibitors, primary screen, biochemical, luminescence, uHTS. 330,000 compounds, 1.5% hits. inhibition, % at 5 µM. recombinant SENP7, Z-RLRGG-aminoluciferin luminescence, 40 min. AID 434973, 2010;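 active means inhibition above about 50% at the single test dose, limit read from the data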
# Apaf1 inhib: inhibitors of human Apaf-1 apoptosome, primary screen, biochemical, DEVD-Rh110 fluorescence, uHTS. Apoptotic protease-activating factor 1 (Homo sapiens), O14727. reconstituted apoptosome caspase-3 activity. inhibition, % at 20 µM. 330,000 compounds, 0.71% hits; active means inhibition of at least 40% at 20 µM
# Target sequence (O14727 whole entry, looked up): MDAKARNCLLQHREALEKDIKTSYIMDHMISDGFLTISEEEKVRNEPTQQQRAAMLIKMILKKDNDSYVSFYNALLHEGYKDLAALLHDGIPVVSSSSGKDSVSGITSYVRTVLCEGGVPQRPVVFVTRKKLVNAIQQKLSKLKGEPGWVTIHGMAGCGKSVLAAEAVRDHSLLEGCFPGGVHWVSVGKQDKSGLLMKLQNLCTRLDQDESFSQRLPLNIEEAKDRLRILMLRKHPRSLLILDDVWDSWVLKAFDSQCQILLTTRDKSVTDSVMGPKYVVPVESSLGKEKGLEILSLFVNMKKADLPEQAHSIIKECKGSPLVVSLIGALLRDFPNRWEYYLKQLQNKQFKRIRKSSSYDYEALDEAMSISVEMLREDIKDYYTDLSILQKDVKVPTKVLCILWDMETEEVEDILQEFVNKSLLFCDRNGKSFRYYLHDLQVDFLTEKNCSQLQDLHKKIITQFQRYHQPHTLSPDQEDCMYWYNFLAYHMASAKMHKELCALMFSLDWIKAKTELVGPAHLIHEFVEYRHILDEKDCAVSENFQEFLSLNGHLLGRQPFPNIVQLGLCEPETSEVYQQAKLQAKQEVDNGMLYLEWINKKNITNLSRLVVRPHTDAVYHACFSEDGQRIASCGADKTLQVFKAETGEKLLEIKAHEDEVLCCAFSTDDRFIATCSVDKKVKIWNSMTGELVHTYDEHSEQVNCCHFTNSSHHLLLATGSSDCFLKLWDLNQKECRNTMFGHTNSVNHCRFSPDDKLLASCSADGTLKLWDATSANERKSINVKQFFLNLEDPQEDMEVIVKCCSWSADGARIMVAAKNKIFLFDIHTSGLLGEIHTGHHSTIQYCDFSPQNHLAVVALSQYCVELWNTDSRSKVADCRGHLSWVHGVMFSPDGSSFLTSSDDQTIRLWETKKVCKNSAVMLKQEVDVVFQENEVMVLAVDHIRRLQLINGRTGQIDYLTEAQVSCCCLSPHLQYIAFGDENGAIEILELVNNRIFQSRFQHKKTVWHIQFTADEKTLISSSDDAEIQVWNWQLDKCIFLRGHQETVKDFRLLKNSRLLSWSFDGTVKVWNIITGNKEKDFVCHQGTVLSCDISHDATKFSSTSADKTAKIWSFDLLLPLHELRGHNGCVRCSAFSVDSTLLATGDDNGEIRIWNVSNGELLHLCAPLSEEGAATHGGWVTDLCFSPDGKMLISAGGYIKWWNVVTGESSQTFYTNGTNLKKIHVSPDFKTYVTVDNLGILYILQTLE
#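 System: Apoptosome proteins | Medium: Hepes pH 7.5 with detergent and BSA | Also added: Cytochrome c trigger plus (Z-DEVD)2-Rh110 caspase-3 substrate | Incubation: 30 min compound preincubation, 50 min activation, room temperature | Detection: Rhodamine 110 fluorescence at Ex 480/Em 540 nm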
# SENP8 block-2: SENP8 protease inhibitors, primary screen, biochemical, luminescence. Sentrin-specific protease 8 (Homo sapiens), Q96LD8. purified SENP8, Z-RLRGG-aminoluciferin cleavage. inhibition, % at 10 µM. 330,000 compounds, 1.2% hits. AID 2540, 2010; in the data active means inhibition above about 50%
# SENP8 conf: SENP8 protease inhibitors, retest, confirmation, biochemical, luminescence, single concentration; Recombinant SENP8, Z-RLRGG-aminoluciferin luminescence, 60 min; inhibition, % at 12.5 µM; AID 488912, 2010; shares compounds with SENP7 inh; 6,200 compounds, 40% hits;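 active means mean inhibition across replicates above about 50%, limit read from the data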
# SENP6 confirm: SENP6 protease inhibitors, confirmation, biochemical, luminescence, single concentration; shares compounds with SENP7 inh; 6,200 compounds, 58% hits; recombinant SENP6, Z-RLRGG-aminoluciferin luminescence; AID 488915, 2010; inhibition, % at 12.5 µM
# SENP7 conf: SENP7 protease inhibitors, retest, confirmation, biochemical, luminescence, single concentration. shares compounds with SENP7 inh. recombinant SENP7, Z-RLRGG-aminoluciferin luminescence, 40 min. inhibition, % at 12.5 µM. 6,200 compounds, 69% hits. AID 488917, 2010
# Casp3 SENP sel: caspase-3 protease inhibitors, confirmation, selectivity assay for SENP inhibitor project, biochemical, single concentration. inhibition, % at 12.5 µM. 6,200 compounds, 60% hits. shares compounds with SENP7 inh. purified caspase-3, Z-DEVD-aminoluciferin luminescence, 60 min;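 active means mean inhibition above about 50%, limit read from the data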
# Luc interf: counter-screen for SENP inhibitors: luminescence interference; shares compounds with SENP7 inh; Pre-incubated SENP8/Z-RLRGG-aminoluciferin, luciferase luminescence interference; inhibition, % at 12.5 µM; 6,200 compounds, 39% hits; AID 488919;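 active means mean inhibition above about 50% when retested at one dose, limit read from the data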
# A number is an active result; n = inactive; x = no result shown. Hits are enriched below; roughly 2.9% of the tested compounds scored in any of these assays.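 How the source made its calls, unless noted: active means mean inhibition above about 50% in the one-dose retest (limit read from the data); inactive means the rest.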
SMILES,SENP1 FRET inh,SENP8 block-1,SENP6 inh,SENP7 inh,Apaf1 inhib,SENP8 block-2,SENP8 conf,SENP6 confirm,SENP7 conf,Casp3 SENP sel,Luc interf
COc1ccc(/C=C2\SC(=S)N(CCCC(=O)N3CCOCC3)C2=O)cc1,n,n,81.6,72.3,n,69.0,83.0,75.9,91.2,62.6,59.6
CC1=NOC(=O)/C1=C\c1ccc(-c2ccc(Br)cc2C(=O)O)o1,n,n,n,n,n,n,x,x,x,x,x
CN(Cc1ccc(Cl)c(Cl)c1)C(=O)C1CC(=O)N(c2ccc3c(c2)OCCO3)C1 (stereo unspecified),n,n,x,x,x,x,x,x,x,x,x
Cc1cccc(C)c1NC(=O)c1cn(-c2ccccc2)nc1-c1ccccc1,n,n,n,n,n,n,x,x,x,x,x
CCCCCC(=O)N1C[C@@H](n2cc(-c3ccc(F)cc3)nn2)[C@H](O)C[C@@H]1c1ccc(Cl)cc1,n,n,x,x,x,x,x,x,x,x,x
O=c1[nH]c(SCc2ccc(Cl)cc2)nc2ccsc12,x,x,78,n,n,63,n,67,88,n,n
COc1ccc(-c2cn3nc(SCC(=O)NC4CCCCC4)ccc3n2)cc1,n,n,n,61,n,n,n,n,n,n,n
O=C(c1cc2ccccc2o1)c1cccs1,n,n,n,72,n,51,n,75,93,68,58
N/C(=N\OC(=O)c1cccc2ccccc12)c1ccccn1,n,n,80,77,n,69,81,79,94,79,84
O=C(c1ccco1)N1CC2(CC(c3ccc(Cl)cc3)=NO2)CN1Cc1ccc(Br)cc1 (stereo unspecified),n,n,x,x,x,x,x,x,x,x,x
O=C(N=C1N=C2C=CC=CN2Cc2ccccc21)c1ccc(S(=O)(=O)N2CCCC2)cc1,n,n,n,n,n,n,x,x,x,x,x
Cc1ccc(C(=O)/C=C/c2ccc3ncccc3c2)cc1,n,n,n,n,n,n,x,x,x,x,x
O=C(Nc1ccc2c(c1)OCCO2)c1cccc2nc3ccccc3nc12,n,n,n,n,n,n,x,x,x,x,x
Clc1cccc(OCc2nc(-c3ccncc3)no2)c1,n,n,n,n,n,n,x,x,x,x,x
COc1ccc2[nH]c3c(c2c1)CCN1C(=O)C(CC(=O)NCc2cccc(C(F)(F)F)c2)C[C@H](C(=O)N2CCCCC2)[C@@]31CCc1ccccc1 (stereo partly specified),n,n,x,n,n,x,x,x,x,x,x
COc1cc(-c2cnc3c(NC=O)cc(-c4ccccc4Cl)cn23)cc(OC)c1OC,n,n,x,x,x,x,x,x,x,x,x
O=C(Nc1ccc2c(c1)oc1ccccc12)c1ccc2c(c1)OCO2,n,n,n,61.3,n,n,n,n,n,n,n
FC(F)(F)c1cc(Cl)c2nc(-c3ccccc3)cn2c1,n,n,83,87,n,76,n,81,94,69,n
O=C(COc1ccc(Cl)cc1)Nc1ccc(Cl)cn1,n,n,n,n,n,n,x,x,x,x,x
COc1cccc(-n2cc(-c3ccc(F)cc3)[nH]c2=S)c1,n,n,67,77,n,n,n,n,n,n,n
COc1ccc(-c2cc(C(=O)N3CCc4ccccc4C3)no2)cc1,n,n,n,n,n,n,x,x,x,x,x
COC(=O)Cn1cnc(C(=O)Nc2ccc(C)c(C)c2)n1,n,n,x,n,n,x,x,x,x,x,x
O=C1N=c2ccccc2=C1c1sc(NS(=O)(=O)Cc2ccccc2)nc1O,n,n,88,69,n,n,78,73,92,n,n
Cc1ccc([C@@H]2C[C@H]3CN(Cc4cccc(Cl)c4)C(=O)[C@]34CCCN24)o1,n,n,64,n,n,n,n,n,n,n,n
CCOc1c(Cl)cc(C(=O)Nc2ccccc2C(=O)O)cc1Cl,n,n,60.0,n,n,n,58.8,57.3,71.8,n,67.7
SMILES,SENP1 FRET inh,SENP8 block-1,SENP6 inh,SENP7 inh,Apaf1 inhib,SENP8 block-2,SENP8 conf,SENP6 confirm,SENP7 conf,Casp3 SENP sel,Luc interf
COc1ccc(-c2ccc3c(c2)C2CC3CCN2)cc1 (stereo unspecified),n,n,x,x,x,x,x,x,x,x,x
CCN(CC)CCCNC(=O)c1c(O)c2c([nH]c1=O)CCCC2,n,n,n,59,n,n,n,n,n,n,n
COc1ccc(NC(=O)Nc2cc(C)ccc2F)cc1,n,n,91.7,n,n,88.2,n,92.3,100.9,90.6,58.9
CNC(=O)C[C@@H]1C(=O)N(CCc2ccccc2)CC1(C)C,n,n,x,x,x,x,x,x,x,x,x
CCN(CC)C(=O)c1ccc(Cc2cn(C)c3ccccc23)nc1,n,n,x,x,x,x,x,x,x,x,x
CSCCC(NC(=O)COc1ccccc1)C(=O)N1CCCC(C(F)(F)F)C1 (stereo unspecified),n,n,n,n,n,n,x,x,x,x,x
CC(=O)Nc1cccc(NC(=O)c2cc3ccccc3o2)c1,n,n,84,84,n,62,79,78,95,88,83
Cc1cccc(C)c1OCC(=O)Nc1cccc(C(=O)O)c1,n,n,69,53,n,n,65,64,88,n,74
Fc1cccc(-c2cc3nc4c(c(NCc5ccco5)n3n2)CCCC4)c1,n,n,85,n,n,70,n,n,n,n,n
CCN(CC)c1ccc(C=Nc2ccc(C)cc2)c(O)c1,n,n,n,n,n,n,x,x,x,x,x
Oc1cccc(/C=N/Nc2cccc3cccnc23)c1,n,n,n,92,n,96,97,100,104,94,93
